# Data reported in the EternaBench riboswitch data.
# Test system: MS2 coat protein
# Test: apparent Kd, MS2 coat protein; higher = weaker binding; RNA-MaP array; FMN 200 µM where present
# Method in brief: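 The apparent Kd comes from binding curves fitted cluster by cluster, filtered, and summarised as a median. Those curves followed SNAP-549-labelled MS2 coat protein from 0.7 or 1.5 nM, doubling to 3 µM, on Illumina sequencing-chip clusters where stalled E. coli RNA polymerase had transcribed the designs, without and then with constant ligand. The buffer was 100 mM Tris-HCl pH 7.5, 80 mM KCl, 4 mM MgCl2, BSA, DTT, yeast tRNA and Tween-20, and green signal was normalised to red-channel RNA signal and control-cluster median Fmax.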
# [1] = designed as: OFF switch for flavin mononucleotide, no ligand
# [2] = ligand present: flavin mononucleotide, designed as: OFF switch for flavin mononucleotide
# [3] = designed as: ON switch for flavin mononucleotide, no ligand
# [4] = ligand present: flavin mononucleotide, designed as: ON switch for flavin mononucleotide
Sequence,apparent Kd [1],apparent Kd [2],apparent Kd [3],apparent Kd [4]
GAUAAUAUAGGAUAUACAUGAGGAUCACCCAUGUCCCGAUAUUAGGAGGACCUCCUCGGUAGAAGGAUAUGUGC,129 nM,131 nM,–,–
AUAGUAGAAGUGAGGAUAUCGUAGAUUUUAGGAAACGAGAAGGCACAUGAGGAUCACCCAUGUAAGAUGGAGGU,280 nM,298 nM,–,–
CGCUCACAUGAGGAUCACCCAUGUCCUAGGAGGUCAGGAUAUAGCUCGGAUGCGUUGAGGCUAGAAGGGACAGCUG,–,–,259 nM,84.7 nM
UUUUAGAUCCGAGGAUAUACAAUCCGGAAACGGUACAUGAGGAUCACCCAUGUAGAAGGCGGAUCUACAGGUACUAAAGUAUUU,10 nM,8.84 nM,–,–
AGUCGGAGCAGAGGAUAUAUACAUGAGGAUCACCCAUGUAAAUGAAUGAGCUGGAAACAGCAUGUAUAGAAGGCUGCUCCGACA,113 nM,303 nM,–,–
GCAUGAAAUGUGAGGAUAUACCUCUGGAUACAUAGGUAGAAGGCACAUGAGGAUCACCCAUGUCCUAAACAUGC,34.7 nM,42.2 nM,–,–
CAGCCCUGAGGAUAUCCCUACUCGCACAUGAGGAUCACCCAUGUCCUCCUCCGGGCUUCGGGAGAAGGCAGGUCUC,22.4 nM,93.5 nM,–,–
UCCACUGCUGAGAAGGGAUACGUCUGGUUCGCAUCAGGAUAUCGAUACAGUGCAGCAUGAGGACAUGAGGAUCACCCAUGUGUC,–,–,21.6 nM,19.3 nM
GGUUCUAGAGGAUAUACAAACUGAUCCUCAGAGCGCCGGCCACAUGAGGAUCACCCAUGUAGAAGGUUGGAAUC,20.3 nM,11.6 nM,–,–
UUUAUGUCAGGAUAUACAUGAGGAUCACCCAUGUAUAUCUUAAAGUAUACAUGGAAAUGUAGAAGGGACGUCCU,15.1 nM,17.1 nM,–,–
GUAAAUGGUAUGGCUUCGACCACACAGGAUAUGAAAAUGUACAUGAGGAUCACCCAUGUUCUGAAUCAGAAGGGUGAUGGACGG,–,–,20.7 nM,6.74 nM
GGUCGUCAAAUUAACAUGAGGAUCACCCAUGUGAAAACACAUGAGGAUAUGCAUCCUAAUUGGAUGCAGAAGGCAUGGACGACC,–,–,16.5 nM,6.21 nM
AGGGAGUGAGGAUAUACGAAAUAAAAAGAAGGAAAAAAAGAGUAGAAGGCACAUGAGGAUCACCCAUGUGAGAA,22 nM,19.5 nM,–,–
AAAAGUAGAGGAUAUACAUGAGGAUCACCCAUGUAGAAAGGAAGUAUAUAUAUGGCGUGUAGAAGGCUGCAUGA,34.5 nM,32.2 nM,–,–
CCACGUCACAUUAACAUGAGGAUCACCCAUGUCAAAAGACAUGAGGAUAUGCAUCCUAAUUGGAUGCAGAAGGCAUGGACGUGG,–,–,475 nM,36.1 nM
GGAGAGUUCACAGGAUAUCAUGGGUAGUUAUUUUGAGAAGGGUGAACAAGGAACAUGAGGAUCACCCAUGUAUCCUGGAAGGGC,–,–,39.9 nM,60.5 nM
CGGUCCCAUGUGAGGAUAUCGGAGCGAAAAUACUGCGAGAAGGUACAUGAGGAUCACCCAUGUCUCCUAUUGCC,16.5 nM,32.5 nM,–,–
AUGGAUAUCACAGGAUAUGCUAAGGAUACCUUAGCAGAAGGGUGAUCCAUCCUAUGGCUGCACAUGAGGAUCACCCAUGUGUCC,–,–,124 nM,11.8 nM
AUUAAGUGAGGAUAUACAAGAUCGCUUACCGCCAAAGGCGGACAUGAGGAUCACCCAUGUAGAAGGCACAAAUU,45.7 nM,270 nM,–,–
UCAAAGCUAGGAUAUACAUGAGGAUCACCCAUGUUAUCACCCAUCGGGUCUUGCUUUUGUAGAAGGAGCAAUAA,28.2 nM,59.8 nM,–,–
GAUCCGUCCUAGAAGGCCAUCCAACAUGAGGAUCACCCAUGUGCGGACUGGAGGAUAUAGGUGGGAUAGGCCUAGGGCCCGGUC,–,–,7.43 nM,5.55 nM
GCGUACAUAUCAGGAUAUCAUAUAAUUGUUUAUCUCAGUGUAUACAUGAGGAUCACCCAUGUUCUUGAGAAGGGAUAUGUACGC,8.24 nM,8.68 nM,–,–
UGUACGGACAUGAGGAUCACCCAUGUAACCAAGCAGUUGGUACAGGAUAUCGCUUAGUGACUGAGCGAGAAGGGUGGUUCUGCA,–,–,45.2 nM,62.6 nM
